Bioassay records: PubChem, The Scripps Research Institute Molecular Screening Center
Only some compounds are listed: those with a hit (about 2% of all), similar ones and a draw of the others.
ARFGAP1 inh: rat ARFGAP1 inhibition | Arfgap1-stimulated ARF1 GTP hydrolysis, GDP FP detection | inhibition, % at 16.5 µM | actives 0.26% (n = 360,000) | AID 651572 | Q62848;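 active = inhibition above a per-plate limit, mean inhibition of low control wells plus 3 SD, cut at about 25% in these data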;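 also: 0% = DMSO wells with enzyme and 100% = wells lacking Arfgap1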
Target sequence (Q62848 1-136 limits assumed): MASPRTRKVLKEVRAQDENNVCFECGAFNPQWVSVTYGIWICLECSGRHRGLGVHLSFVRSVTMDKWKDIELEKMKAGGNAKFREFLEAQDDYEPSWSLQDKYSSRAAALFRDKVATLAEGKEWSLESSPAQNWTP
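Material: truncated rat Arfgap1 GAP domain; Incubation: compound-enzyme preincubation 20 min, reaction 120 min, detection 60 min, 25 °C; Read-out: percent inhibition of Arfgap1-stimulated GTP hydrolysis; Technique: FP, GDP Alexa 633 tracer displaced from anti-GDP antibody, 620/688 nm; Controls: No-Arfgap1 wells (100%) versus DMSO full-reaction wells (0%); Replication: single well per compound.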
LEDGF integ inh: blocks HIV-1 LEDGF/p75-dependent DNA integration; TR-FRET IN-LEDGF/p75 DNA integration, Eu/Cy5; inhibition, % at 3.7 µM; AID 743269; actives 0.64% (n = 370,000);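 active = inhibition above the screen-wide mean plus 3 SD, cut at about 13% in these data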;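 also: signal is the Cy5 over europium emission ratio at 671 and 618 nm; 0% = plate median of compound wells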
ASAP1 GAP inh: ASAP1 ArfGAP inhibition. ASAP1-stimulated ARF1 GTP hydrolysis, GDP FP detection. inhibition, % at 16.5 µM. actives 0.19% (n = 360,000). AID 624377;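 also: 0% = vehicle with enzyme and substrate and 100% = no enzyme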
MBD2 inh: inhibitors of human MBD2 binding to methylated oligonucleotide | actives 0.31% (n = 370,000) | Q9UBB5 | AID 686964 | TR-FRET | inhibition, % at 4.4 µM; in the data active = inhibition above about 13%
Target sequence (Q9UBB5 whole entry, looked up): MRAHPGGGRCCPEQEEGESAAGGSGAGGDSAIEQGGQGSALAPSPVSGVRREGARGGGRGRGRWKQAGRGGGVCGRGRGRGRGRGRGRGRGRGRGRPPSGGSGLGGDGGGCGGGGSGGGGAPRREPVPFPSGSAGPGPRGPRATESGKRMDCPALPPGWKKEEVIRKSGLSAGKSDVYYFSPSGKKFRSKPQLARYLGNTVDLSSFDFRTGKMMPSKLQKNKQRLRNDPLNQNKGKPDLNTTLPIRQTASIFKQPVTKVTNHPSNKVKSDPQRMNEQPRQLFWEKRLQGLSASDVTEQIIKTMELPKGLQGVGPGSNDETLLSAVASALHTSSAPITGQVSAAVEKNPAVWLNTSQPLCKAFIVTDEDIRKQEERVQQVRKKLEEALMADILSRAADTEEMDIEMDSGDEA
UHRF1 binding: blocks human UHRF1 binding to methylated DNA | Q96T88 | UHRF1 binding to methylated oligo, TR-FRET | inhibition, % at 4.4 µM | actives 0.75% (n = 370,000) | AID 687016; in the data active = inhibition above about 21%;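 also: UHRF1 SRA domain binding a hemimethylated CpG hairpin DNA probe; 0% = median of test compound wells and 100% = reference inhibitor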
TDP2 absorb: blocks human TDP2 phosphodiesterase activity; actives 0.34% (n = 370,000); inhibition, % at 12.8 µM; O95551; recombinant TDP2, T5PNP hydrolysis, p-nitrophenol absorbance 415 nm;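 active = inhibition above the mean of all tested compounds plus 3 SD, set per campaign, cut at about 25% in these data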;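 also: 0% = DMSO with enzyme and 100% = buffer with substrate but no TDP2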
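Test system: human TDP2 enzyme; Input: 120 nM TDP2 per well; Buffer or medium: Mg2+-containing Tris-HCl buffer, pH 7.5; Reagent: 5 mM T5PNP; Dosing: 12.8 µM single point, 1% DMSO; Incubation: reaction 2 h, 37 °C; Detection: p-Nitrophenol epi absorbance; Read-out: % inhibition relative to enzyme-containing and enzyme-free wells; Replicates: single well per compound.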
UHRF1 DNA bind: counter-screen for MBD2 inhibitors: human UHRF1 methylated DNA binding inhibitors. UHRF1 binding to methylated oligonucleotide, TR-FRET. shares compounds with MBD2 inh. inhibition, % at 4.4 µM. actives 25% (n = 1,000); in the data active = inhibition above about 21%;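 also: UHRF1 SRA domain binding a labeled hemimethylated CpG hairpin DNA; 0% = vehicle only and 100% = reference inhibitor with vehicle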
MBD2 confirm: MBD2-DBD methyl-DNA binding inhibition, TR-FRET confirmation; inhibition, % at 4.4 µM; TR-FRET MBD2-DBD binding to methylated oligonucleotide; actives 26% (n = 1,000); shares compounds with MBD2 inh; in the data active = inhibition above about 14%
TDP2 inh conf: human TDP2 inhibition, confirmation. shares compounds with TDP2 absorb. recombinant human TDP2, absorbance read-out. inhibition, % at 12.8 µM. actives 22% (n = 1,100). AID 743263;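 also: 0% = vehicle with enzyme and 100% = no enzyme buffer only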
IN multimer act: HIV-1 integrase multimerization activation, counter-screen; shares compounds with LEDGF integ inh; TR-FRET HIV-1 integrase multimerization, biochemical; activation, % at 7.7 µM; actives 17% (n = 2,000); in the data active = activation above about 8.9%
TRFRET interf: counter-screen for LEDGF/p75 integration inhibitors: TR-FRET optical interference; shares compounds with LEDGF integ inh; TR-FRET optical interference counterscreen, HIV-1 IN multimerization; inhibition, % at 7.7 µM; 2,000 tested, under 10 active;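 active = inhibition above the mean over all tested compounds plus 3 SD, which no compound reached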;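 also: 0% = integrase with antibodies and DMSO and 100% = antibodies without integrase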
IN-LEDGF confirm: LEDGF/p75-dependent HIV-1 integration inhibition, confirmation; TR-FRET LEDGF/p75-dependent HIV-1 integration, biochemical; shares compounds with LEDGF integ inh; inhibition, % at 3.7 µM; actives 36% (n = 2,000); AID 1053136; in the data active = inhibition above about 14%
* = called active by the depositor; / = not tested or not shown. Rule as the data show it, unless noted: active = inhibition above about 25%; inactive = the rest.

SMILES	ARFGAP1 inh	LEDGF integ inh	ASAP1 GAP inh	MBD2 inh	UHRF1 binding	TDP2 absorb	UHRF1 DNA bind	MBD2 confirm	IN multimer act	TRFRET interf	IN-LEDGF confirm	others
CN(CC(=O)Nc1ccc(N2CCOCC2)cc1)C(=O)CCNC(=O)c1ccccc1Cl	-13.7	-6.0	2.0	14.1*	4.6	-9.5	10.0	2.2	/	/	/
CCN(CC)C(=O)c1csc([C@@H]2O[C@H](CO)[C@H](O)[C@H](O)[C@H]2O)n1	4.3	-0.7	-9.8	26.2*	2.3	-8.4	3.5	3.1	/	/	/
O=C(CSc1nnc(COc2ccccc2)n1-c1ccc(Cl)cc1)Nc1ccc(OCc2ccccc2)cc1	/	-1.2	/	1.7	0.0	-0.5	/	/	/	/	/
CC(=O)c1sc2nc(-c3ccco3)ccc2c1N	-5.5	59.1*	2.6	45.1*	91.6*	0.6	28.1*	6.8	8.3	-29.3	3.8
Cc1cccc(Nc2ncnc3onc(-c4ccc(F)cc4)c23)c1C	-9.9	-0.4	-1.3	-5.4	-1.0	-7.0	/	/	/	/	/
Nc1cccc(C(=O)OCC(=O)Nc2cccc3c2C(=O)c2ccccc2C3=O)c1	5.1	-0.5	-8.6	2.4	-1.0	-6.7	/	/	/	/	/
O=C(/C=C/c1cccs1)Nc1scc(-c2ccccc2)c1C(=O)O	-6.3	23.4*	-4.5	14.1*	21.8*	16.2	2.4	1.8	1.6	-7.8	35.3*
O=C(CCCN1C(=O)/C(=C/c2ccco2)SC1=S)Nc1cccc(C(=O)O)c1	-3.3	46.1*	-3.5	29.7*	76.0*	20.2	21.0*	2.8	3.4	-17.1	25.7*
C=CCN1C(=O)/C(=C\c2ccc(Cl)cc2)N=C1SCC(=O)NCCC	4.3	-0.3	-3.2	-1.8	-1.6	-3.1	/	/	/	/	/
COC(=O)C1CCN(C(=O)c2cc(-c3ccco3)nc3ccccc23)CC1	8.6	28.1*	-5.8	21.7*	40.0*	-2.2	30.1*	21.6*	14.6*	-73.7	48.9*
O=C(CSc1nc2ccccc2n1Cc1ccccc1)NN=C/C=C/c1ccccc1	/	3.1	/	-2.4	-2.7	-12.5	/	/	/	/	/
O=C(CCc1ccccc1)N[C@H]1[C@H](OC(=O)c2cccnc2)CCC[C@@]12C(=O)N(Cc1ccccc1)c1ccccc12	/	0.9	/	-2.5	-0.6	-7.2	/	/	/	/	/
O=C(Cc1nnc(NC(=O)c2ccccc2)s1)N/N=C/c1ccco1	-9.1	35.9*	0.9	19.0*	27.3*	-2.1	8.7	2.2	1.1	-5.5	3.1
NC(=S)NN=Cc1ccc(-c2ccc(S(=O)(=O)Nc3ncccn3)cc2)o1	-0.3	14.8*	-7.3	15.2*	47.4*	5.2	28.8*	9.2	7.0	-35.3	34.0*
O=C(N/N=C/c1cccc(F)c1)c1cc(-c2ccco2)nc2ccccc12	-11.4	19.9*	-4.7	23.5*	30.3*	3.6	41.8*	36.1*	21.2*	-106.8	49.1*
Cc1cc(O)c(-c2cc(C(=O)Nc3cccnc3)[nH]n2)cc1C	14.7	-7.5	-5.4	4.3	3.0	-3.4	/	/	/	/	/
COC(=O)[C@H](C(C)C)N(Cc1cn(CC2CCCCC2)nn1)S(=O)(=O)c1ccc(F)cc1Br	/	4.5	/	17.4*	19.0	-9.1	6.8	6.9	/	/	/
O=c1oc(-c2ccccc2)nc2sc3c(c12)CCC3	1.8	11.1	-0.7	18.4*	45.7*	9.5	25.9*	15.1*	/	/	/
COc1ccc(CCC(=O)Nc2cccc(S(=O)(=O)N3CCCCCC3)c2)cc1	1.8	2.6	5.0	1.3	-0.5	-8.3	/	/	/	/	/
Nc1c(C(=O)Nc2ccc(F)cc2)sc2nc(-c3ccco3)ccc12	6.3	5.4	7.9	-5.6	-0.6	-10.3	/	/	/	/	/
O=C(CCc1ccc(S(=O)(=O)N2CCOCC2)cc1)N/N=C/c1ccc(F)cc1F	-5.8	3.5	-4.3	2.4	0.9	-14.2	/	/	/	/	/
O=C(c1ccc(F)cc1)N1CCN(Cc2ccccc2)CC1	-4.7	0.0	-0.5	-4.0	0.1	9.1	/	/	/	/	/
Cc1ccc(C)n1C(CC(=O)O)c1ccc(C#N)cc1 (centres undefined)	-4.9	47.5*	6.6	27.1*	94.6*	-3.7	11.1	4.6	1.6	-5.6	12.8
Cn1ccnc1SCC(=O)Nc1nc2ccccc2s1	1.7	-2.1	-3.2	14.4*	4.7	5.4	4.8	0.8	/	/	/
O=C(C=Cc1ccco1)c1ccco1	-11.1	73.2*	0.1	19.5*	57.6*	-8.0	10.5	1.5	2.1	-7.5	7.1
SMILES	ARFGAP1 inh	LEDGF integ inh	ASAP1 GAP inh	MBD2 inh	UHRF1 binding	TDP2 absorb	UHRF1 DNA bind	MBD2 confirm	IN multimer act	TRFRET interf	IN-LEDGF confirm	others
COc1ccc(NC(=O)Cn2c(=O)oc3cc(Cl)ccc32)c(OC)c1	13.2	1.2	12.6	-3.1	-1.6	4.3	/	/	/	/	/
O=C(CCS(=O)(=O)c1ccc(Br)cc1)N1CCN(c2ccc(F)cc2)CC1	-13.1	19.3*	7.0	25.7*	72.8*	3.1	8.8	2.4	-5.3	19.0	9.6
CCN(CC)c1ccc(NC(=O)CSc2nc3ccccc3c(=O)n2-c2ccc(C)cc2)cc1	/	5.0	/	-5.5	-0.3	-18.7	/	/	/	/	/
CCN(CC)CCNC(=O)c1ccc2c(c1NCCO)C(=O)c1ccccc1C2=O	9.4	10.5	6.2	21.6*	4.4	15.9	15.1	29.8*	/	/	/
O=C(Nc1scc(-c2ccccc2)c1C(=O)O)c1ccccc1Cl	5.3	7.6	4.9	-7.7	1.1	-3.0	/	/	/	/	/
COC(=O)[C@]12C[C@H](CC(=O)N3CCN(C(=O)C4CC4)CC3)C(=O)N(Cc3ccco3)C1=C[C@H](C(C)(C)C)O[C@@H]2C	/	2.0	/	-0.1	7.2	-12.7	/	/	/	/	/
CC(C)Oc1ccc(OCCCN2CCCCCC2)cc1	-6.2	-0.9	-8.5	5.6	-1.7	-3.3	/	/	/	/	/
